Measured values from different studies.
Protocols differ between the studies behind these lines.
Cell line: HepG2
Effect on: cell growth or viability

Compound	assay	conditions	CC50 [µM]
NC1=CC2=NCCc3c[nH]c(c32)C1=O	MTT	72 h	0.1
COCC(=O)N1CCC[C@H](C(=O)NCc2nc(-c3ccc(C)cc3)cs2)C1	ATP luminescence	96 h	> 50
Cn1nc2c(=O)n(C3CC3)cnc2c1[C@](O)(c1cnc(C(F)(F)F)c(Cl)c1)C(F)(F)F	ATP luminescence		> 50
COCC(=O)N1CCC[C@H](C(=O)NCc2nc(-c3cccnc3)cs2)C1	ATP luminescence	96 h	> 50
CCCCCNC[C@@H](O)c1cc(Cl)cc2c1-c1ccc(Cl)cc1C2		48 h	6
COC(CNC1=CC2=NCCc3c[nH]c(c32)C1=O)c1c[nH]c2ccccc12 (stereo not drawn)	MTT	72 h	20
CCCCCCCNCC(O)c1cc(Cl)cc2c1-c1ccc(Cl)cc1C2 (racemic)		48 h	5.7
COCC(=O)N1CCC[C@H](C(=O)NCc2nc(-c3ccc(OC)cc3)cs2)C1	ATP luminescence	96 h	> 50
COC1=CC2=[N+](C)CCc3c[nH]c(c32)C1=O	MTT	72 h	12.5
O[C@@H](CN[C@H](COCC1CC1)Cc1ccccc1)c1cc(Cl)cc2c1-c1ccc(Cl)cc1C2		48 h	13.8
Cn1cc2c3c1C(=O)C(NCCc1ccc(O)cc1)=CC3=NCC2	MTT	72 h	1
O[C@@H](CNCCCC(F)(F)F)c1cc(Cl)cc2c1-c1ccc(Cl)cc1C2		48 h	13.8
O=C1c2[nH]cc3c2C(=NCC3)c2c(-c3ccc(O)cc3)c[nH]c21	MTT	72 h	0.3
CCCCCCNC[C@@H](O)c1cc(Cl)cc2c1-c1ccc(Cl)cc1C2		48 h	6.3
COCC(=O)N1CCCC(C(=O)NCc2nc(-c3ccccc3)cs2)C1 (racemic)	ATP luminescence	96 h	> 50
